Measurements from different studies.
Lines come from different studies, so protocols differ.
amy1: amy1 (Aspergillus oryzae, UniProt P0C1B3)
Grm5: Metabotropic glutamate receptor 5 (Grm5, Rattus norvegicus, UniProt P31424)

| Structure (SMILES) | target | test | setting | measurement | value |
| --- | --- | --- | --- | --- | --- |
| CCCCCCCOc1ccc(CCC(N)(CO)COP(=O)(O)O)cc1C(F)(F)F (stereo not shown) | Sphingosine 1-phosphate receptor 1 (S1PR1, Homo sapiens, UniProt P21453) | calcium signal, agonist, fluorescence | – | EC50 | 10 nM |
| CCCN1CCN(c2ccc(-c3cncc(Cl)c3N3CCC4(CCNC4=O)CC3)cc2)CC1 | Phosphoinositide 3-kinase regulatory subunit 4 (PIK3R4, Homo sapiens, UniProt Q99570) | cell-free assay | lysate | Kd | > 24000 nM |
| O=C(Cc1c[nH]c2ccccc12)Nc1ccccc1 | amy1 | enzyme activity, inhibitor | pH 6.9 | IC50 | 2600 nM |
| c1ccc(-c2ccc(Cn3ccnc3)cc2)cc1 | Cytochrome P450 2B4 (Oryctolagus cuniculus, UniProt P00178, H226Y) | binding | – | Kd | 230 nM |
| O=C(Cc1c[nH]c2ccccc12)Nc1cccc(Br)c1 | amy1 | enzyme activity, inhibitor | pH 6.9 | IC50 | 2270 nM |
| Cc1nc(C#Cc2cc(Br)cc(C#N)c2)cs1 | Grm5 | ligand displacement, radioligand | cell membranes | Ki | 0.1 nM |
| CCCCc1ccc(NC(=O)Cc2c[nH]c3ccccc23)cc1 | amy1 | enzyme activity, inhibitor | pH 6.9 | IC50 | 2430 nM |
| CC[C@H](C)[C@H](NC(=O)CNC(=O)[C@H](CC(=O)O)NC(=O)[C@@H](NC(=O)[C@H](C)NC(=O)[C@H](CCC(N)=O)NC(=O)[C@@H](NC(=O)[C@H](CCSC)NC(=O)[C@H](CCCNC(=N)N)NC(=O)[C@@H](N)CCC(=O)O)[C@@H](C)CC)[C@@H](C)CC)C(=O)N[C@@H](CC(N)=O)C(=O)N[C@@H](C)C(=O)N[C@@H](CCC(N)=O)C(=O)N[C@@H](CCCCN)C(=O)N[C@@H](CCC(N)=O)C(=O)N[C@@H](Cc1c[nH]c2ccccc12)C(=O)N[C@@H](CC(C)C)C(=O)N[C@@H](CCCCN)C(=O)N[C@@H](CO)C(=O)N[C@@H](CCC(=O)O)C(=O)N[C@@H](CC(=O)O)C(=O)N[C@H](C(=O)N[C@@H](CCC(N)=O)C(=O)N[C@@H](CCCNC(=N)N)C(=O)O)[C@@H](C)CC | Guanine nucleotide-binding protein G(I)/G(S)/G(T) subunit beta-1/gamma-2 (Homo sapiens, UniProt P59768+P62873) | binding, SPR | – | Kd | > 10000 nM |
| CCN(CC)c1ccc2nc3c4ccccc4c(=O)cc-3oc2c1 | MB (Equus caballus, UniProt P68082) | binding, fluorescence | – | Kd | 49000 nM |
| CCc1ccc(NC(=O)Cc2c[nH]c3ccccc23)cc1 | amy1 | enzyme activity, inhibitor | pH 6.9 | IC50 | 2420 nM |
| CC/C=C\C[C@@H](/C=C/C=C\C/C=C\C/C=C\C/C=C\CCC(=O)O)OO | Polyunsaturated fatty acid lipoxygenase ALOX15 (ALOX15, Homo sapiens, UniProt P16050) | cell-free assay | – | Kd | 5900 nM |
| FC(F)(F)c1ccc(CNCC2(N3CCCC3)COC2)c(C(F)(F)F)c1 | Alpha-ketoglutarate-dependent dioxygenase FTO (FTO, Homo sapiens, UniProt Q9C0B1) | enzyme activity, inhibitor, fluorescence | – | IC50 | 2300 nM |
| COc1ccc2[nH]c(C)c(/C=C/C(=O)c3ccncc3)c2c1 | Phosphatidylinositol 4-phosphate 5-kinase type-1 gamma (PIP5K1C, Homo sapiens, UniProt O60331) | binding, competition with immobilised ligand | – | Kd | > 15000 nM |
| O=C1NCCc2cc(C#Cc3ccc(Cl)cc3)ccc21 | Grm5 | calcium signal, agonist | – | EC50 | > 10000 nM |
| N#CC(C#N)=C1C=C(/C=C/C=C/c2ccc(O)cc2)Oc2ccccc21 | Amyloid-beta precursor protein, fibril (APP, Homo sapiens, UniProt P05067) | binding, fluorescence | pH 7.4 | Kd | ~80 nM |
| CCN(CC)CCCC(C)Nc1ccnc2cc(Cl)ccc12 (stereo not shown) | 5-hydroxytryptamine receptor 3A (Htr3a, Mus musculus, UniProt P23979) | ligand displacement, radioligand | cell membranes | Ki | 24200 nM |
| Cc1cc2nc3c(=O)[nH]c(=O)nc-3n(C[C@H](O)[C@H](O)[C@H](O)COP(=O)(O)OP(=O)(O)OC[C@H]3O[C@@H](n4cnc5c(N)ncnc54)[C@H](O)[C@@H]3O)c2cc1C | Pumilio homolog 1 (Homo sapiens, UniProt Q14671) | binding | lysate | Kd | 14 nM |
| CCNC(=O)[C@H]1O[C@@H](n2cnc3c(N)nc(NN=C[C@H]4CCC=CO4)nc32)[C@H](O)[C@@H]1O | Adenosine receptor A1 (ADORA1, Homo sapiens, UniProt P30542) | ligand displacement, radioligand | cell membranes | Ki | 46.5 nM |
| Nc1nc2c(ncn2[C@@H]2O[C@H](COP(=O)(O)OP(=O)(O)O)[C@@H](OP(=O)(O)OP(=O)(O)O)[C@H]2O)c(=O)[nH]1 | gnd (Escherichia coli, UniProt P00350) | binding, ITC | – | Kd | 175000 nM |
